# According to ChEMBL document CHEMBL1126800, “Preparation of substituted N-phenyl-4-aryl-2-pyrimidinamines as mediator release inhibitors” (J Med Chem, 1993):
# Organism: Homo sapiens
# Experiment: In vitro inhibition of histamine release from human basophils
# Assay type: functional, organism-based
# Conditions: not given
# Summary of the method: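 Human basophils separated from leukocytes were incubated with test compound, then challenged with anti-IgE or antigen (Lichtenstein method). Histamine release was measured against controls and blanks. IC50 is the concentration lowering histamine release by 50%.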
row,IC50,Compound
1,3900 nM,c1cc(Nc2nccc(-c3ccncc3)n2)cc(-n2ccnc2)c1
2,1300 nM,c1ccc(Nc2nccc(-c3cccnc3)n2)cc1 [listing 1 of 2 here]

# Further lines, the compound ahead of its results:
row,Compound,IC50
1,c1ccc(-c2ccnc(Nc3cccc(-n4ccnc4)c3)n2)nc1,200 nM
2,FC(F)(F)c1cccc(Nc2nccc(-c3cccnc3)n2)c1 [listing 1 of 2 here],2100 nM
3,FC(F)(F)c1cccc(Nc2nccc(-c3ccccn3)n2)c1,400 nM
4,FC(F)(F)c1cccc(Nc2nccc(-c3cccnc3)n2)c1 [listing 2 of 2 here],700 nM
5,Nc1ccc(Nc2nccc(-c3ccncc3)n2)cc1 [listing 1 of 2 here],2400 nM

# Same assay, conditions: Homo sapiens
row,IC50,Compound
1,13900 nM,c1ccc(-c2nccc(-c3ccncc3)n2)cc1
2,> 24000 nM,COc1cccc(Nc2nccc(-c3sccc3C)n2)c1
3,4100 nM,CC(=O)c1cccc(Nc2nccc(-c3cccnc3)n2)c1
4,1500 nM,Nc1ccc(Nc2nccc(-c3ccccn3)n2)cc1
5,3600 nM,CC(=O)Nc1ccc(Nc2nccc(-c3cccnc3)n2)cc1
6,4100 nM,Cc1cc(C)cc(Nc2nccc(-c3cc(C)oc3C)n2)c1
7,200 nM,c1cc(Nc2nccc(-c3ccncc3)n2)cc(OCCn2ccnc2)c1
8,31900 nM,Cc1cc(-c2ccccn2)nc(Nc2ccc(N(C)C)cc2)n1
9,1500 nM,Cc1cccc(Nc2nccc(-c3cccnc3)n2)c1
10,200 nM,c1cc(Nc2nccc(-c3ccco3)n2)cc(OCCn2ccnc2)c1
11,600 nM,CC(C)(C)c1ccc(Nc2nccc(-c3cccnc3)n2)cc1
12,5100 nM,NS(=O)(=O)c1ccc(Nc2nccc(-c3ccncc3)n2)cc1
13,33300 nM,COc1ccc(Nc2nccc(-c3cc[n+](C)cc3)n2)cc1
14,200 nM,CCN(CC)CCOc1ccc(Nc2nccc(-c3cccnc3)n2)cc1
15,3300 nM,Oc1ccc(Nc2nccc(-c3ccncc3)n2)cc1
16,3700 nM,CN(C)c1cccc(Nc2nccc(-c3ccncc3)n2)c1
17,200 nM,NS(=O)(=O)c1cccc(Nc2nccc(-c3cccnc3)n2)c1
18,1000 nM,Nc1cccc(Nc2nccc(-c3ccncc3)n2)c1
19,1200 nM,CCN(CC)CCOc1cccc(Nc2nccc(-c3ccccn3)n2)c1
20,1800 nM,CN(C)c1cccc(Nc2nccc(-c3cccnc3)n2)c1
21,8800 nM,Cc1cccc(Nc2nccc(-c3ccncc3)n2)c1
22,3000 nM,c1ccc(Nc2nccc(-c3c[nH]c4ccccc34)n2)cc1
23,200 nM,c1cncc(-c2ccnc(Nc3cccc(-n4ccnc4)c3)n2)c1

row,IC50,Compound
1,300 nM,CC1CCN(C(=O)COc2ccc(Nc3nccc(-c4ccncc4)n3)cc2)CC1
2,28500 nM,Cc1cccc(Nc2nccc(-c3cc(C)oc3C)n2)c1
3,> 6000 nM,CCN(CC)CCOc1ccccc1Nc1nccc(-c2cccnc2)n1
4,700 nM,CN(C)CCOc1ccc(Nc2nccc(-c3cccnc3)n2)cc1
5,2100 nM,CN(C)c1ccc(Nc2nccc(-c3ccsc3)n2)cc1
6,1900 nM,Fc1ccc(Nc2nccc(-c3ccncc3)n2)cc1
7,1400 nM,Cc1cccc(Nc2nccc(-c3ccc(C)s3)n2)c1
8,900 nM,CC(=O)N(C)c1ccc(Nc2nccc(-c3cccnc3)n2)cc1
9,400 nM,CN(C)c1cccc(Nc2nccc(-c3ccccn3)n2)c1
10,5900 nM,Cc1ccc(Nc2nccc(-c3ccccn3)n2)cc1C
11,100 nM,c1cc(Nc2nccc(-c3cccnc3)n2)cc(OCCn2ccnc2)c1
12,3700 nM,CN(C)c1ccc(Nc2nccc(-c3ccncc3)n2)cc1
13,5000 nM,CC1CCN(c2cccc(Nc3nccc(-c4ccco4)n3)c2)CC1
14,200 nM,NS(=O)(=O)c1ccc(Nc2nccc(-c3cccnc3)n2)cc1
15,400 nM,CC1CCN(c2ccc(Nc3nccc(-c4cccs4)n3)cc2)CC1
16,300 nM,COc1cccc(Nc2nccc(-c3cccnc3)n2)c1
17,100 nM,Cc1cc(C)cc(Nc2nccc(-c3ccccn3)n2)c1
18,10500 nM,CCOC(=O)c1cccc(Nc2nccc(-c3cccnc3)n2)c1
19,400 nM,COc1cccc(Nc2nccc(-c3ccncc3)n2)c1
20,700 nM,Fc1cccc(Nc2nccc(-c3ccncc3)n2)c1
21,500 nM,NS(=O)(=O)c1cccc(Nc2nccc(-c3ccccn3)n2)c1
22,2100 nM,CCc1ccc(Nc2nccc(-c3ccccn3)n2)cc1
23,2100 nM,Cc1cccc(Nc2nccc(-c3ccco3)n2)c1

row,IC50,Compound
1,2200 nM,Cc1cccc(Nc2nccc(-c3c[nH]c4ccccc34)n2)c1
2,1900 nM,CC1CCN(c2ccc(Nc3nccc(-c4ccccn4)n3)cc2)CC1
3,> 24000 nM,Cc1cc(-c2ccncc2)nc(Nc2ccc(N(C)C)cc2)n1
4,4900 nM,Cc1cc(-c2ccnc(Nc3ccc(N(C)C)cc3)n2)c(C)o1
5,1500 nM,COc1cccc(Nc2nccc(-c3ccc(C)o3)n2)c1
6,> 24000 nM,Cc1cc(C)cc(Nc2ncc(C)c(-c3cccnc3)n2)c1
7,1400 nM,CCN(CC)CCOc1cccc(Nc2nccc(-c3ccco3)n2)c1
8,800 nM,c1cc(Nc2nccc(-c3ccco3)n2)cc(-n2ccnc2)c1
9,700 nM,Cc1cccc(Nc2nccc(-c3ccccn3)n2)c1
10,400 nM,FC(F)(F)c1cc(Nc2nccc(-c3ccncc3)n2)ccc1-n1ccnc1
11,24800 nM,Cc1cc(-c2ccc(C)s2)nc(Nc2ccccc2)n1
12,8500 nM,Cc1cccc(Nc2nccc(-c3ccc[nH]3)n2)c1
13,> 24000 nM,Cc1cc(-c2ccncc2)nc(Nc2cccc(N(C)C)c2)n1
14,36200 nM,CN(C)c1ccccc1Nc1nccc(-c2ccncc2)n1
15,4600 nM,NS(=O)(=O)c1ccc(Nc2nccc(-c3ccccn3)n2)cc1
16,3800 nM,Cc1cccc(Nc2nccc(-c3ccsc3)n2)c1
17,5800 nM,COc1cccc(Nc2nccc(-c3cc(C)oc3C)n2)c1
18,500 nM,CC(=O)N(C)c1ccc(Nc2nccc(-c3ccncc3)n2)cc1
19,300 nM,Cc1cccc(Nc2nccc(-c3cccs3)n2)c1
20,2200 nM,c1coc(-c2ccnc(Nc3ccc(-n4ccnc4)cc3)n2)c1
21,1900 nM,CN(C)c1ccc(Nc2nccc(-c3ccco3)n2)cc1
22,2900 nM,Nc1ccc(Nc2nccc(-c3ccncc3)n2)cc1 [listing 2 of 2 here]

# Continued, compound first:
row,Compound,IC50
1,CN(C)c1ccc(Nc2nccc(-c3cccnc3)n2)cc1,2800 nM
2,CCN(CC)c1ccc(Nc2nccc(-c3ccc(C)o3)n2)cc1,28000 nM
3,Oc1ccc(Nc2nccc(-c3cccnc3)n2)cc1,5100 nM
4,CCc1cccc(Nc2nccc(-c3ccsc3)n2)c1,1100 nM
5,CN(C)c1ccc(Nc2nccc(-c3cccs3)n2)cc1,900 nM
6,Cc1ccccc1Nc1nccc(-c2ccncc2)n1,3900 nM
7,CN(C)CCCOc1ccc(Nc2nccc(-c3cccnc3)n2)cc1,600 nM
8,CCc1cccc(Nc2nccc(-c3ccncc3)n2)c1,10600 nM
9,c1ccc(Nc2nccc(-c3ccco3)n2)cc1,32000 nM
10,CCc1ccc(Nc2nccc(-c3ccncc3)n2)cc1,7700 nM
11,COc1cccc(Nc2nccc(-c3ccsc3)n2)c1,1800 nM
12,CNc1ccc(Nc2nccc(-c3ccccn3)n2)cc1,1400 nM
13,c1cc(-c2ccnc(Nc3ccc(-n4ccnc4)cc3)n2)ccn1,7600 nM
14,Cc1cc(-c2ccccn2)nc(Nc2ccccc2)n1,26800 nM
15,CC(=O)Nc1ccc(Nc2nccc(-c3ccccn3)n2)cc1,1500 nM
16,CCN(CC)CCOc1cccc(Nc2nccc(-c3cccnc3)n2)c1,2900 nM
17,c1ccc(Nc2nccc(-c3cccnc3)n2)cc1 [listing 2 of 2 here],900 nM
18,Oc1ccccc1Nc1nccc(-c2cccnc2)n1,23500 nM
19,Cc1cc(C)cc(Nc2nccc(-c3cccnc3)n2)c1,800 nM
20,COc1cccc(Nc2nccc(-c3ccc(C)s3)n2)c1,2300 nM
21,CC(=O)Nc1cccc(Nc2nccc(-c3ccncc3)n2)c1,2700 nM
22,CCN(CC)CCOc1ccc(Nc2nccc(-c3ccco3)n2)cc1,1300 nM
23,CN(c1ccccc1)c1nccc(-c2ccncc2)n1,> 24000 nM
24,Cc1ccc(-c2ccnc(Nc3cccc(N(C)C)c3)n2)s1,5700 nM
25,Cc1cc(C)cc(Nc2nccc(-c3ccco3)n2)c1,700 nM
26,CCN(CC)CCCOc1ccc(Nc2nccc(-c3ccncc3)n2)cc1,1300 nM
27,CC1CCN(c2cccc(Nc3nccc(-c4cccs4)n3)c2)CC1,3500 nM
28,CCc1cccc(Nc2nccc(-c3ccccn3)n2)c1,1400 nM

row,Compound,IC50
1,CCN(CC)CCSc1ccc(Nc2nccc(-c3ccncc3)n2)cc1,1000 nM
2,Fc1cccc(Nc2nccc(-c3ccccn3)n2)c1,1000 nM
3,c1ccc(Nc2nccc(-c3ccncc3)n2)cc1,900 nM
4,COc1ccc(Nc2nccc(-c3cccnc3)n2)cc1,1700 nM
5,Cc1cc(-c2ccco2)nc(Nc2ccccc2)n1,17700 nM
6,CCN(CC)CCOc1ccc(Nc2nccc(-c3ccncc3)n2)cc1,200 nM
7,c1cc(Nc2nccc(-c3cccs3)n2)cc(-n2ccnc2)c1,300 nM
8,c1ccc(-c2ccnc(Nc3cccc(OCCn4ccnc4)c3)n2)nc1,400 nM
9,CC1CCN(c2cccc(Nc3nccc(-c4cccnc4)n3)c2)CC1,1200 nM
10,COc1ccc(N(C)c2nccc(-c3ccncc3)n2)cc1,> 24000 nM
11,COc1cccc(Nc2nc(C)cc(-c3ccncc3)n2)c1,> 24000 nM
12,CC1CCN(c2ccc(Nc3nccc(-c4cccnc4)n3)cc2)CC1,500 nM
13,CCN(CC)CCOc1cccc(Nc2nccc(-c3ccncc3)n2)c1,600 nM
14,Nc1ccc(Nc2nccc(-c3cccnc3)n2)cc1,2800 nM
15,Cc1cc(C)cc(Nc2nc(C)cc(-c3ccco3)n2)c1,> 24000 nM
16,Cc1cc(-c2ccnc(Nc3ccccc3)n2)c(C)o1,2000 nM
17,COc1cccc(Nc2nccc(-c3ccco3)n2)c1,400 nM
18,Fc1cccc(F)c1Nc1nccc(-c2cccnc2)n1,21000 nM
19,Clc1cccc(Nc2nccc(-c3cccnc3)n2)c1,1500 nM
20,CCN(CC)CCOc1ccc(Nc2nccc(-c3ccccn3)n2)cc1,> 3000 nM
21,c1cc(Nc2nccc(-c3cccs3)n2)cc(OCCn2ccnc2)c1,100 nM
22,CC(=O)c1ccc(Nc2nccc(-c3cccnc3)n2)cc1,800 nM
23,CCc1ccc(Nc2nccc(-c3ccnc4ccccc34)n2)cc1,4000 nM
24,Cc1cc(C)cc(Nc2nccc(-c3cccs3)n2)c1,4300 nM
25,COc1ccc(Nc2nccc(-c3cccs3)n2)cc1,3900 nM
26,CC(C)N(CCOc1ccc(Nc2nccc(-c3cccnc3)n2)cc1)C(C)C,4600 nM
27,COc1cccc(Nc2nccc(-c3cc4ccccc4o3)n2)c1,2800 nM
